The source of these data is ChEMBL document CHEMBL1136760 (J Med Chem, 2003).

For assay [1], the target named is T1, Sodium-dependent dopamine transporter (Rattus norvegicus, UniProt P23977). Kind of assay: Inhibition of [3H]WIN-35428 binding to the cocaine binding site on the dopamine transporter (DAT) in synaptosomal membrane preparations from rat striatal tissue. The assay is classed as cell membranes, Striatum.
For assay [2], the target named is Monoamine transporters; serotonin & dopamine (Rattus norvegicus) (UniProt P31652+P23977). The assay is described as follows: Selectivity ratio for DAT binding compared to 5-HTT binding. The assay is classed as protein assay.
For assay [3], the target named is Sodium-dependent serotonin transporter (Rattus norvegicus, UniProt P31652). Kind of assay: Inhibition of [3H]citalopram binding to Serotonin transporter (5-HTT) in rat cortical tissue. An outline of the steps:
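Rat cortical P2 fraction homogenized in 16 volumes of ice-cold 25 mM sodium phosphate, pH 7.7. [3H]citalopram at 2 nM final; 1 µM clomipramine defines nonspecific binding. Usually seven drug concentrations, triplicates, organic solvent ≤0.3 vol %. Incubated 3 h at 0 °C, then filtered on PEI-soaked glass fibre and counted. IC50 and Hill coefficients from dose-response curves.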

For assay [4], the target named is T1, Sodium-dependent dopamine transporter. The assay is described as follows: Inhibition of [3H]DA uptake at DAT in rat striatal synaptosomes.
Assay [5] deals with Sodium-dependent serotonin transporter (Rattus norvegicus) (UniProt P31652). The assay is described as follows: Inhibition of [3H]citalopram binding to Serotonin transporter (5-HTT) in rat cortical tissue […]. Particulars: 10 uM. An outline of the steps: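 Rat cortical P2 membranes in 25 mM sodium phosphate, pH 7.7; 1 µM clomipramine defines nonspecific binding. Incubated 3 h at 0 °C, then rapid filtration on PEI-presoaked filters and radioactivity counting.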
Sodium-dependent serotonin transporter (Rattus norvegicus), sequence (P31652 whole entry): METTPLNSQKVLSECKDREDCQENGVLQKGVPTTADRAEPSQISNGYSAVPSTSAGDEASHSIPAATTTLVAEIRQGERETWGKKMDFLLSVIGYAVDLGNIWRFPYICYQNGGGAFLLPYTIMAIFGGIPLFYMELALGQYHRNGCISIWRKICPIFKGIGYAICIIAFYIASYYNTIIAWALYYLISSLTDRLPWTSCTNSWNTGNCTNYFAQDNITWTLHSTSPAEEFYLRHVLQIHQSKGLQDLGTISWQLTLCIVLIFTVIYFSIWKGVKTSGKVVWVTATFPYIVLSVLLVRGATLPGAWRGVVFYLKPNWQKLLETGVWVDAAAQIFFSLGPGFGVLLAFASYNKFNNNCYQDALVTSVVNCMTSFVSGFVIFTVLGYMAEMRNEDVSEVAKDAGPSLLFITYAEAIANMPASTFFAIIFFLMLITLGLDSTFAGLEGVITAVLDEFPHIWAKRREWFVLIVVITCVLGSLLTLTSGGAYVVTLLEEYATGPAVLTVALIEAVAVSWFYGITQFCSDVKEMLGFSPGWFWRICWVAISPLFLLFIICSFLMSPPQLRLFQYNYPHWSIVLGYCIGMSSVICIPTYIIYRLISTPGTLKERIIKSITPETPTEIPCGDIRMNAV

Sodium-dependent serotonin transporter, sequence (P31652 whole entry): as above
Monoamine transporters; serotonin & dopamine (Rattus norvegicus), sequence (P23977 whole entry, looked up): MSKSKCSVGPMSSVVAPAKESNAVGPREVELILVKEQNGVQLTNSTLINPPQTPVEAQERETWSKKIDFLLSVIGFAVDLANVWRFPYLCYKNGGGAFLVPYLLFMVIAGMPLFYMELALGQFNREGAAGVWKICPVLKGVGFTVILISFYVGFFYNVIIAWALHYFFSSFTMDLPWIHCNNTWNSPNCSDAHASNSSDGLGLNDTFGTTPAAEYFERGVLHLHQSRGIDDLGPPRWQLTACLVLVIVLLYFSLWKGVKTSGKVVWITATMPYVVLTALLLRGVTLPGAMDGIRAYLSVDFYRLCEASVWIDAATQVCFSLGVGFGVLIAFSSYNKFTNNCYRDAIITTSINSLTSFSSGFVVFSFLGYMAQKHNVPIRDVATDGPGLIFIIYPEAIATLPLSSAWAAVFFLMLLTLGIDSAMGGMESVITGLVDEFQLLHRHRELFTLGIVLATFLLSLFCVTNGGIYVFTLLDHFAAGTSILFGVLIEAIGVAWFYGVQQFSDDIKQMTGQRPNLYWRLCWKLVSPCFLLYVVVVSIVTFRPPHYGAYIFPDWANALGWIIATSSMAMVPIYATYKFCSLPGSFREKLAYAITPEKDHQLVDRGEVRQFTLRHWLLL
Monoamine transporters; serotonin & dopamine (Rattus norvegicus), sequence (P31652 whole entry, looked up): as the sequence (P31652 whole entry) above
T1 sequence (P23977 whole entry): as the sequence (P23977 whole entry, looked up) above

For the compound `OC1(c2ccc(Cl)cc2)C2CCC1CN(Cc1ccccc1)C2` (stereo unspecified), the values for the IC50 in assay [1], in assay [3] and in assay [4] were 1.51 µM, 0.997 µM and 2.63 µM, respectively. In assay [2], the Selectivity ratio worked out at 0.66.
As for `c1ccc(CN2CC3CCC(C3)C2)cc1`, the results for the 50% inhibitory concentration (IC50) in assay [1], in assay [3] and in assay [4] were 24.3 µM, more than 10 µM and 35.7 µM, respectively. For the same compound, the Selectivity ratio in assay [2] was more than 0.41. The inhibition (usually the drop in the measured response relative to a control, in per cent) in assay [5] is 24.4%.
As for `c1ccc(CN2CC3CCC(C2)C3OC(c2ccccc2)c2ccccc2)cc1` (stereo in doubt; 17a) [listing 1 of 2 here], the IC50 – broadly, the point on the concentration scale where inhibition reaches its midpoint – in assay [1] was found to be 0.363 µM; in assay [3], 10 µM; in assay [4], 0.735 µM.
In the case of `c1ccc(CN2CC3CCC(C2)C3c2ccccc2)cc1` (stereo in doubt; 14) [3-BENZYL-8-PHENYL-3-AZA-BICYCLO[3.2.1]OCTANE (STEREOISOMERIC MIX)], the IC50 was found to be 0.785 µM in assay [1], 3.88 µM in assay [3] and 4.45 µM in assay [4].
As for `CN1CC2CCC(C1)C2(O)c1ccccc1` (stereo unspecified), the values for the IC50 in assay [1], in assay [3] and in assay [4] were 10.1 µM, more than 10 µM and 9.77 µM, respectively. Moreover, in assay [2], the Selectivity ratio was more than 1. In assay [5], this compound displayed an inhibition of 27.8%.
`c1ccc(C2C3CCC2CNC3)cc1` (stereo unspecified): the values for the 50% inhibitory concentration (IC50) in assay [1], in assay [3] and in assay [4] were 0.258 µM, 4 µM and 0.893 µM, respectively. For the same compound, the Selectivity ratio in assay [2] was 16.
Take `c1ccc(CN2CC3CCC(C2)C3OC(c2ccccc2)c2ccccc2)cc1` (stereo in doubt; 17a) [listing 2 of 2 here]: the Selectivity ratio in assay [2] was found to be 27. Also, the inhibition in assay [5] came out at 61%.
On to `c1ccc(CN2CC3CCC(C2)C3c2ccccc2)cc1` (stereo in doubt; 8a), for which the Selectivity ratio in assay [2] is 14.8.
As for `CN1CC2CCC(C1)C2c1ccccc1` (stereo unspecified), the IC50 came out at 0.36 µM in assay [1], 1.85 µM in assay [3] and 1.04 µM in assay [4]. For the same compound, in assay [2], the Selectivity ratio turned out to be 5.1.
For `c1ccc(CN2CC3CCC(C2)C3c2ccccc2)cc1` (stereo in doubt; 8a) [3-BENZYL-8-PHENYL-3-AZA-BICYCLO[3.2.1]OCTANE (STEREOISOMERIC MIX)], the IC50 in assay [1] amounted to 0.234 µM; in assay [3], 3.46 µM; in assay [4], 0.309 µM.
As for `c1ccc(CN2CC3CCC(C2)C3c2ccccc2)cc1` (stereo in doubt; 14), in assay [2], the Selectivity ratio stood at 4.9.
As for `OC1(c2ccccc2)C2CCC1CN(Cc1ccccc1)C2` (stereo unspecified), the IC50 in assay [1] came out at 17.5 µM; in assay [3], 3.06 µM; in assay [4], 27.1 µM. Moreover, the Selectivity ratio in assay [2] is 0.17.
On to `OC1C2CCC1CN(Cc1ccccc1)C2` (stereo unspecified), for which the IC50 in assay [1] is 22.1 µM; in assay [3], more than 10 µM; in assay [4], 45 µM. Also, the Selectivity ratio in assay [2] is more than 0.45. The compound further returned an inhibition in assay [5] of 23.8%.
Take `BrC1C2CCC1CN(Cc1ccccc1)C2` (stereo unspecified): the Selectivity ratio in assay [2] was more than 2.2. Also, in assay [5], the inhibition came out at 30.4%. Further, the IC50 was more than 10 µM in assay [3] and 8.64 µM in assay [4].
In assay [5], `OC1(c2ccccc2)C2CCC1CNC2` (stereo unspecified) registered an inhibition of 46.2%. The compound also gave an IC50 in assay [4] of 8.48 µM.
In the case of `c1ccc(CN2CC3CCC(C2)C3OC(c2ccccc2)c2ccccc2)cc1` (stereo in doubt; 17b) [listing 1 of 2 here], the Selectivity ratio in assay [2] was more than 18. In addition, the inhibition in assay [5] turned out to be 29.8%.
Regarding `c1ccc(CN2CC3CCC(C2)C3OC(c2ccccc2)c2ccccc2)cc1` (stereo in doubt; 17b) [listing 2 of 2 here], the IC50 in assay [1] is 0.536 µM; in assay [3] it was more than 10 µM; in assay [4], 1.98 µM.
As for `Clc1ccc(C2C3CCC2CN(Cc2ccccc2)C3)cc1` (stereo unspecified), the IC50 amounted to 0.0955 µM in assay [1], 0.402 µM in assay [3] and 0.601 µM in assay [4]. In assay [2], the Selectivity ratio was determined as 4.2.
For the compound `CN1CC2CCC(C1)C2c1ccc(Cl)cc1` (stereo unspecified), in assay [2], the Selectivity ratio was found to be 0.81. The concentration for half-maximal inhibition (IC50) amounted to 0.22 µM in assay [3] and 0.926 µM in assay [4].
`Clc1ccc(C2C3CCC2CNC3)cc1` (stereo unspecified): the values for the IC50 in assay [1], in assay [3] and in assay [4] were 0.0815 µM, 0.363 µM and 0.478 µM, respectively. Besides, the Selectivity ratio in assay [2] is 4.4.
